The values that follow come from ChEMBL document CHEMBL3091381, “In vitro cytotoxicity on human ovarian cancer cells by T-type calcium channel blockers” (Bioorg Med Chem Lett, 2013).

Active and inactive are the calls of the source. No cut-off for these calls is given here.

A short description of data set [1]: Cytotoxicity against human paclitaxel-resistant A2780T cells after 48 hrs by MTT assay. Conditions: A2780/Taxol. Format: functional, cell-based. In outline:
(§1)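 MTT viability assay. Cells were seeded and grown 24 h, then exposed 48 h to a range of concentrations of test agent in DMSO (0.1% final), with vehicle-matched DMSO controls. Medium was replaced by 0.5 mg/mL MTT in RPMI with 10% FBS for 2 h at 37 °C. Dye was solubilized and absorbance read. IC50 from dose–response curves, three independent experiments.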
On the technique in general: Formazan colour is commonly taken as a measure of viable cells.

The subject of data set [2] is A2780. The experiment in a line: Cytotoxicity against human A2780 cells after 48 hrs by MTT assay. Format: functional, cell-based. Conditions: A2780, 48 h. The gist of the method:
as §1

The subject of the next data set is SK-OV-3. Briefly: Cytotoxicity against human SKOV3 cells after 48 hrs by MTT assay. The data set is classed as functional, cell-based. The following applies: SK-OV-3, 48 h. In outline: as §1
In data set [3] the target is T1, Voltage-dependent T-type calcium channel subunit alpha-1G (Homo sapiens, UniProt O43497). The experiment in a line: Inhibition of t-type Cav3.1 channel (unknown origin) expressed in HEK293 cells assessed as inhibition of 50 ms depolarizing voltage step-induced current by whole cell patch-clamp method. The data set is classed as cell-based. In general terms: Patch clamp records ionic current or voltage across a cell membrane.

Data set [4] concerns the target T1, Voltage-dependent T-type calcium channel subunit alpha-1G. The experiment in a line: Inhibition of t-type Cav3.1 channel (unknown origin) expressed in HEK293 cells assessed as inhibition of 50 ms depolarizing voltage step-induced current at 1 uM by whole cell patch-clamp method relative to control. The data set is classed as cell-based.
Data set [5] relates to A2780. The experiment in a line: Induction of apoptosis in human A2780 cells assessed as cell shrinkage, membrane blebbing, chromatin condensation and apoptotic body formation at 6 uM after 24 hrs by DAPI staining. Format: functional, cell-based. The gist of the method: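 A2780 cells exposed 24 h to 6 µM compound, then fixed, washed three times in PBS and stained 5 min with 0.1 µg/mL DAPI. Cells were washed, mounted in PBS with 10% glycerol and examined by fluorescence microscopy for shrinkage, blebbing, chromatin condensation and apoptotic bodies.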

Data set [6] can be described thus: Cell cycle arrest in human paclitaxel-resistant A2780T cells assessed as accumulation at sub-G1 phase after 24 hrs by FACS analysis. The data set is classed as functional, cell-based. The following applies: A2780/Taxol, in the assay text read “G1 phase” for “sub-G1 phase”. In outline: (§2)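 A2780 or paclitaxel-resistant A2780-T cells treated 24 h with compound at 0, 2, 4, 6 or 8 µM, depending on the series. Fixed cells were washed in PBS and stained 30 min in the dark with PI plus 100 µg/mL DNase-free RNase A. Phase distribution was read by flow cytometry. Means ± SD of three independent experiments; ANOVA with Dunnett's post-hoc test versus untreated control.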

The test system of data set [7] is A2780. The experiment in a line: Cell cycle arrest in human A2780 cells assessed as accumulation at sub-G1 phase after 24 hrs by FACS analysis. Conditions: in the assay text read “G1 phase” for “sub-G1 phase”. Format: functional, cell-based. In outline:
as §2
(A flow cytometer gives signals particle by particle.)

For the next data set, the system named is Mus musculus. The experiment in a line: Toxicity in BALB/c mouse assessed as mortality at 40 mg/kg, po for 2 weeks. Format: organism-based. Further details: dose 40 mg/kg, route oral. The following applies: in vivo, 336 h.
The subject of data set [8] is A2780. Briefly: Cell cycle arrest in human A2780 cells assessed as accumulation at G2/M phase at 6 uM after 24 hrs by FACS analysis. Format: functional. The gist of the method: as §2
In data set [9] the test system is A2780. Briefly: Cell cycle arrest in human A2780 cells assessed as accumulation at S phase at 6 uM after 24 hrs by FACS analysis. The data set is classed as functional. In outline:
as §2

Data set [10] relates to A2780. Briefly: Cell cycle arrest in human A2780 cells assessed as accumulation at sub-G1 phase at 6 uM after 24 hrs by FACS analysis. The data set is classed as functional. The gist of the method: as §2
Data set [11] has as its system A2780. Briefly: Cell cycle arrest in human A2780 cells assessed as accumulation at G0/G1 phase at 6 uM after 24 hrs by FACS analysis. Format: functional. The gist of the method:
as §2

The next data set concerns HEK293. Briefly: Cytotoxicity against human HEK293 cells after 48 hrs by MTT assay. The data set is classed as cell-based. Conditions: HEK293, 48 h. The gist of the method:
as §1

A short description of data set [12]: Ratio of IC50 for mibefradil to compound IC50 for human paclitaxel-resistant A2780T cells. Format: functional.
Data set [13] can be described thus: Cell cycle arrest in human paclitaxel-resistant A2780T cells assessed as accumulation at sub-G1 phase at 8 uM after 24 hrs by FACS analysis. Format: functional, cell-based. The following applies: A2780/Taxol. The gist of the method: as §2
Data set [14] has as its system A2780. Briefly: Cell cycle arrest in human A2780 cells assessed as accumulation at sub-G1 phase at 2 to 4 uM after 24 hrs by FACS analysis. Format: functional. The gist of the method: as §2
Data set [15] in a line: Cell cycle arrest in human paclitaxel-resistant A2780T cells assessed as accumulation at sub-G1 phase at 2 to 4 uM after 24 hrs by FACS analysis. The data set is classed as functional, cell-based. The following applies: A2780/Taxol. The gist of the method: as §2
The subject of data set [16] is A2780. Briefly: Cell cycle arrest in human A2780 cells assessed as accumulation at sub-G1 phase at 8 uM after 24 hrs by FACS analysis (reference value: 3.1%). The data set is classed as functional. The gist of the method:
as §2

T1 sequence (O43497 whole entry): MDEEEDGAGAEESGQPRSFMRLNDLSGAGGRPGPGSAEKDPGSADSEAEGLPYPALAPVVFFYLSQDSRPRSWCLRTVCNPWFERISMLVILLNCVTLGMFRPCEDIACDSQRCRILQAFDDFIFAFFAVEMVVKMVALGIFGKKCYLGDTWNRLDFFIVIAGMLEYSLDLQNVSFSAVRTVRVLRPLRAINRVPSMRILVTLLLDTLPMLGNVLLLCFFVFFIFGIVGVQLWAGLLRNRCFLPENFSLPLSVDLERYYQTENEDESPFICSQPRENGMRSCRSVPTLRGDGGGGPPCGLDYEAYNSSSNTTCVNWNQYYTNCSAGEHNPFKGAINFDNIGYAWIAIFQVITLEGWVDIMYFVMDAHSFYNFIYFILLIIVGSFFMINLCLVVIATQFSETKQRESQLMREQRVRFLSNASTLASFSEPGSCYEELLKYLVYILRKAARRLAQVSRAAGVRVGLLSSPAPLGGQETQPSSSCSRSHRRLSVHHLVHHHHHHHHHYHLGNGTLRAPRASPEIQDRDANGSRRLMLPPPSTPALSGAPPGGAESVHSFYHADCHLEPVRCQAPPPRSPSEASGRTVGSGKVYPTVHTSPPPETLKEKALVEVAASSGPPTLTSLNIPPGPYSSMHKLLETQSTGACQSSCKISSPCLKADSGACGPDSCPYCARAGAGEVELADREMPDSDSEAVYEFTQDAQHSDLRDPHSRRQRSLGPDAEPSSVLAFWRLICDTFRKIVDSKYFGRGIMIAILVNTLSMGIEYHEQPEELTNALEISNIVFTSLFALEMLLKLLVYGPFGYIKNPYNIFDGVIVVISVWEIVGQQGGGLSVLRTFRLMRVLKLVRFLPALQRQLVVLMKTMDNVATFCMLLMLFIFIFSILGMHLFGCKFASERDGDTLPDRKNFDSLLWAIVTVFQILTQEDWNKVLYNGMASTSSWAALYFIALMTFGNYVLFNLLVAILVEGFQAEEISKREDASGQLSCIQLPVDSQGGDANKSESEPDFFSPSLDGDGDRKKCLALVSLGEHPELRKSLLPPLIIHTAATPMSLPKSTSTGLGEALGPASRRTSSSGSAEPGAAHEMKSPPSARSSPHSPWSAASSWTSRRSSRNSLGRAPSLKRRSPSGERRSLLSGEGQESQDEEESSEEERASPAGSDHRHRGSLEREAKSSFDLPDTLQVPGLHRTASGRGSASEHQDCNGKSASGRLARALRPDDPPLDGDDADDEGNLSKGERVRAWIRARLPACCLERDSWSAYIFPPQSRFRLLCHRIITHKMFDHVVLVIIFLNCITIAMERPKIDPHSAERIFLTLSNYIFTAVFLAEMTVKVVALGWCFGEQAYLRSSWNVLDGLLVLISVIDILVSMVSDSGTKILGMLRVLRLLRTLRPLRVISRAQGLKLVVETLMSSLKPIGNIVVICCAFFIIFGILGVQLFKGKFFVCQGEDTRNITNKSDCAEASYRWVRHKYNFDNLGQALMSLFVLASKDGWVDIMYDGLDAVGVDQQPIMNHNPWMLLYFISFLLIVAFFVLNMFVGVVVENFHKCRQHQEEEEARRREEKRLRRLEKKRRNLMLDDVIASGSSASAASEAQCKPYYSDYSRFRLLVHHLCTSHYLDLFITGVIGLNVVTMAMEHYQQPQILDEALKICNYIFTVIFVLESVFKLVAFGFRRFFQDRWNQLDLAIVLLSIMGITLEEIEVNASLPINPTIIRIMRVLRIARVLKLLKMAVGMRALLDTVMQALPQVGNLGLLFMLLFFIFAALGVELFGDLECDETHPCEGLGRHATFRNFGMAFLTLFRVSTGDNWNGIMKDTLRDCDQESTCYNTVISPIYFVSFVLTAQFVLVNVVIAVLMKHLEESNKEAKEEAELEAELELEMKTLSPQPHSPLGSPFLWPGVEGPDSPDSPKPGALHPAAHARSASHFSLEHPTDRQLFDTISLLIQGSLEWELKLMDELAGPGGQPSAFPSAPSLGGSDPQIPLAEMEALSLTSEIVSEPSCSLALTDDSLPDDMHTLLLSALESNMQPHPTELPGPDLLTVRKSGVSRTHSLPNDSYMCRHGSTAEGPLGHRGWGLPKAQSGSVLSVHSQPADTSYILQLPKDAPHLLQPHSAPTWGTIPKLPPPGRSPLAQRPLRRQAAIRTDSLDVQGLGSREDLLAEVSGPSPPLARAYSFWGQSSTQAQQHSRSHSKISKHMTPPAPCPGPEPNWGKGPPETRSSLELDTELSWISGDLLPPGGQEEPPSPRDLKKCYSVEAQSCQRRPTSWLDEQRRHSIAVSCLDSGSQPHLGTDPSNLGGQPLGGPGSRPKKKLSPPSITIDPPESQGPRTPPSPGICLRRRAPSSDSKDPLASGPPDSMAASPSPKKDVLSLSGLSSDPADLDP

On to `CN(C)CCCCN(C)C1=Nc2ccccc2C(CC(=O)NCc2ccccc2)N1c1ccc(-c2ccccc2)cc1` (stereo not given), for which the IC50 (usually the concentration needed to halve the response being measured) in data set [1] came to 3.97 µM; with A2780 [2], 1.65 µM; in the data set on SK-OV-3, 9.78 µM; in data set [3], 0.31 µM. In data set [4], the inhibition (in general, the change of the read-out against control, counted positive when it falls) amounted to 81.7%.
For the molecule `CN(C)CCN1CCN(C2=Nc3ccccc3C(CC(=O)NCc3ccc(F)cc3)N2c2ccc(-c3ccccc3)cc2)CC1` (stereo not given), the outcome in the data set with A2780 [5] was Active. The Activity entry was “Dose-dependent effect” in data set [6]; “Dose-dependent effect” in the data set with A2780 [7]; “Non-toxic” in the data set on Mus musculus; 8.1% in the data set on A2780 [8]; 7.1% with A2780 [9]; 18.1% with A2780 [10]. In addition, the Activity in the data set with A2780 [11] is 66.7%. For the same molecule, the IC50 in the data set with HEK293 was found to be 10 µM; in data set [1] it was 4 µM; with A2780 [2], 1.6 µM; in the data set on SK-OV-3, 3.09 µM; in data set [3], 0.32 µM. In data set [4], the inhibition amounted to 81%.
`CN(C)CCN1CCN(C2=Nc3ccccc3C(CC(=O)NCc3ccccc3)N2c2ccc(-c3ccccn3)cc2)CC1` (stereo not given): the IC50 (in [1]; with A2780 [2]) was greater than 5 µM each time. Further, the inhibition in [4] came to 32.3%.
In the case of `COCC(=O)O[C@]1(CCN(C)CCCc2nc3ccccc3[nH]2)CCc2cc(F)ccc2[C@@H]1C(C)C` [MIBEFRADIL], the figures for the IC50 (in [1]; with A2780 [2]; in the data set on SK-OV-3) were 35.3 µM, 24.2 µM and 20.5 µM, respectively. Moreover, the inhibition in data set [4] turned out to be 55.1%.
Turning to `CN(C)CCCCCCN(C)C1=Nc2ccccc2C(CC(=O)NCc2ccccc2)N1c1ccc(-c2ccccc2)cc1` (stereo not given), in data set [12], the “Ratio IC50” value is on record as 20. In addition, the IC50 is 1.74 µM in data set [1], 1.19 µM with A2780 [2], 5.78 µM in the data set with SK-OV-3 and 0.55 µM in data set [3]. For the same molecule, the inhibition in data set [4] is 66.7%.
Consider `Cc1ccc(CNC(=O)CC2c3ccccc3N=C(N3CCN(CCN(C)C)CC3)N2c2ccc(-c3ccccc3)cc2)cc1` (stereo not given), for which the IC50 in data set [1] is 3.52 µM; in the data set on A2780 [2], 1.6 µM; with SK-OV-3, 2.33 µM; in data set [3], 0.46 µM. In [4], the inhibition was determined as 57.8%.
Regarding `CN(C)CCCCCN(C)C1=Nc2ccccc2C(CC(=O)NCc2ccccc2)N1c1ccc(-c2ccccc2)cc1` (stereo not given), the “Ratio IC50” value in data set [12] came to 20. Besides, the Activity was 95.4% in [13]; 61.4% in the data set on A2780 [14]; 14.7% in [15]; 5.3% in the data set on A2780 [8]; 71.4% with A2780 [16]; 5.8% in the data set on A2780 [9]. Further, the Activity is 63.3% in the data set with A2780 [10] and 25.6% in the data set on A2780 [11]. In addition, the IC50 in data set [1] worked out at 1.6 µM; in the data set on A2780 [2] it was 1.06 µM; in the data set with SK-OV-3 it was 2.47 µM; in [3] it was 0.26 µM. In addition, the inhibition in data set [4] worked out at 76.6%.
`COc1ccc(CNC(=O)CC2c3ccccc3N=C(N3CCN(CCN(C)C)CC3)N2c2ccc(-c3ccccc3)cc2)cc1` (stereo not given): the result with A2780 [5] was Active. For the same molecule, the Activity entry in data set [6] is “Dose-dependent effect”; in the data set with A2780 [7] it was “Dose-dependent effect”; in the data set with Mus musculus it was “Non-toxic”; in the data set on A2780 [8], 7.3%; in the data set on A2780 [9] it was 7.3%; in the data set with A2780 [10], 21.6%. Further, the Activity with A2780 [11] was found to be 63.8%. For the same molecule, the IC50 is 9.28 µM in the data set with HEK293; 3.82 µM in [1]; 1.44 µM with A2780 [2]; 2.47 µM in the data set with SK-OV-3; 0.31 µM in data set [3]. The inhibition in data set [4] came to 75.9%.
For the molecule `CN(C)CCCCCN(C)C1=Nc2ccccc2C(CC(=O)NCc2ccccc2)N1c1ccc(-c2ccccn2)cc1` (stereo not given), the figures for the IC50 (in data set [1]; in the data set with SK-OV-3) were greater than 5 µM and 2.41 µM, respectively. The inhibition in [4] is 30.9%.
Turning to `CN(C)CCN1CCN(C2=Nc3ccccc3C(CC(=O)NCc3ccccn3)N2c2ccc(-c3ccccc3)cc2)CC1` (stereo not given), the IC50 in data set [1] was greater than 5 µM; in the data set with A2780 [2], 4.86 µM; with SK-OV-3 it was 5.08 µM. Moreover, the inhibition in data set [4] was determined as 43.9%.
As to `CN(C)CCN1CCN(C2=Nc3ccccc3C(CC(=O)NCc3ccccc3)N2c2ccc(-c3ccccc3)cc2)CC1` (stereo not given), the IC50 in data set [1] was 2.39 µM; in the data set on A2780 [2] it was 1.39 µM; in the data set on SK-OV-3, 1.97 µM. For the same molecule, in data set [4], the inhibition stood at 46.8%.
As for `COc1ccc(CNC(=O)CC2c3ccccc3N=C(N(C)CCCCCN(C)C)N2c2ccc(-c3ccccc3)cc2)cc1` (stereo not given), the IC50 in data set [1] was determined as 2.52 µM; in the data set on A2780 [2] it was 1.38 µM; in the data set on SK-OV-3, 4.46 µM; in data set [3], 0.39 µM. In addition, the inhibition in [4] is 68.2%.
With `CN(C)CCN1CCN(C2=Nc3ccccc3C(CC(=O)NCc3ccncc3)N2c2ccc(-c3ccccc3)cc2)CC1` (stereo not given), the IC50 is greater than 5 µM in data set [1], greater than 5 µM with A2780 [2] and 11.7 µM in the data set with SK-OV-3. Moreover, in data set [4], the inhibition came to 29.1%.
